The source of these data is ChEMBL document CHEMBL1926589, “2-Anilinonicotinyl linked 2-aminobenzothiazoles and [1,2,4]triazolo[1,5-b] [1,2,4]benzothiadiazine conjugates as potential mitochondrial apoptotic inducers” (Bioorg Med Chem, 2011).

One assay deals with SW-620. As to the kind of experiment: Growth inhibition of human SW620 cells at 10 uM by sulforhodamine B assay. In kind it is functional. The settings on record: read-out: GI. In a few lines:
(§1)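 Single-dose 10 µM screen by sulforhodamine B assay, reported as percent inhibition of cell proliferation. Cells grown in medium with 10% heat-inactivated FBS at 37 °C, 5% CO2, and treated at about 70% confluence or in log phase. Compounds dissolved in DMSO; controls received vehicle (<0.5% v/v).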

Assay [1] in a line: Growth inhibition of human 502713 cells at 10 uM by sulforhodamine B assay. The class given is functional. As to conditions: read-out: GI. In a few lines:
as §1

The test system of a further assay is DU-145. As to the kind of experiment: Growth inhibition of human DU145 cells at 10 uM by sulforhodamine B assay. The class given is functional. As to conditions: read-out: GI. In a few lines:
as §1

The test system of another assay is OVCAR-5. As to the kind of experiment: Growth inhibition of human OVCAR5 cells at 10 uM by sulforhodamine B assay. The settings on record: read-out: GI. The class given is functional. In a few lines: as §1
Assay [2] concerns HL-60. Kind of assay: Induction of apoptosis in human HL60 cells assessed as late apoptotic cells at 1 uM after 24 hrs using Annexin V-FITC and propidium iodide staining by flow cytometry relative to control. In kind it is functional. An outline of the steps:
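HL-60 cells (1 x 10^5 per 1.5 mL) treated 24 h, washed twice in PBS and stained in binding buffer with annexin V-FITC and PI. Flow cytometry with FITC in FL-1 (530 nm) and PI in FL-2 (585 nm), using quadrant statistics: lower right taken as apoptotic, upper right as post-apoptotic necrotic. Representative of three independent experiments.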

Assay [3] has as its system HL-60. As to the kind of experiment: Induction of apoptosis in human HL60 cells assessed as caspase3 activation using DEVD-AFC as substrate at 1 uM after 24 hrs by fluorimetry relative to control. The class given is functional. In a few lines: (§2)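 HL-60 cells (2 x 10^6) treated 24 h, washed and lysed. Caspase-3, -8 and -9 activities in lysates measured fluorometrically with a commercial caspase fluorescent assay kit. Two independent experiments, each in duplicate.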

Assay [4] deals with HL-60. As to the kind of experiment: Induction of apoptosis in human HL60 cells assessed as caspase8 activation using IETD-AFC as substrate at 1 uM after 24 hrs by fluorimetry relative to control. The class given is functional. In a few lines:
as §2

Assay [5] concerns HL-60. As to the kind of experiment: Induction of apoptosis in human HL60 cells assessed as DNA ladder formation at 1 uM after 24 hrs by agarose gel electrophoresis. In kind it is functional, cell-based. In a few lines:
(§3)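 Cells treated 24 h, then 2 x 10^6 cells lysed (Triton X-100 buffer, pH 8.0) with RNase at 37 °C for 90 min and proteinase-K at 50 °C for 1 h. DNA phenol/chloroform-extracted and ethanol-precipitated, then run on 1.8% agarose at 50 V for 1.5 h in TAE. Ladders viewed under UV.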

A further assay has as its system SiHa. As to the kind of experiment: Induction of apoptosis in human SiHa cells assessed as DNA ladder formation at 10 uM after 24 hrs by agarose gel electrophoresis. The class given is functional, cell-based. In a few lines: as §3
For assay [6], the system named is HL-60. As to the kind of experiment: Cell cycle arrest in human HL60 cells assessed as accumulation at G2/M phase at 1 uM after 24 hrs using propidium iodide staining by flow cytometry. The class given is functional, cell-based. An outline of the steps: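 HL-60 cells (1 x 10^5 per 1.5 mL) treated 24 h, then fixed in 70% cold ethanol at −20 °C overnight. RNase digestion (400 µg/ml) at 37 °C for 45 min, then propidium iodide (10 µg/ml) for 30 min. Flow cytometry on 10,000 events, FL2-A vs FL2-W, with doublet discrimination. Sub-G0 (hypodiploid) peak taken as apoptotic cells. Mean ± SD of three independent experiments.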

Assay [7] deals with HL-60. Kind of assay: Induction of apoptosis in human HL60 cells assessed as decrease in mitochondrial membrane potential at 1 uM after 24 hrs using rhodamine 123 staining by flow cytometry. On the set-up: scale not given: the % may be the effect or the level left. The class given is functional. In a few lines:
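HL-60 cells (1 x 10^5 per 1.5 mL) treated 24 h, then stained with rhodamine-123 (5 µg/mL final) for 1 h. Washed, and propidium iodide (5 µg/mL) added just before reading. FL-1 fluorescence from 10,000 events; percentage of low Rh-123 cells taken as loss of membrane potential. Mean ± SD, n=3.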

For assay [8], the system named is HL-60. As to the kind of experiment: Induction of apoptosis in human HL60 cells assessed as PARP cleavage at 1 uM after 24 hrs by Western blotting. In kind it is functional, cell-based. In a few lines:
(§4)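 HL-60 cells treated 24 h and lysed in RIPA buffer on ice; protein measured by Bradford against a BSA standard. 50 µg resolved by SDS-PAGE and transferred to PVDF, blocked in 5% milk/TBST, then primary antibodies 1:1000 for 2 h and HRP secondary 1:1000 for 1 h. ECL detection with β-actin as loading control; bands quantified by densitometry.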

For assay [9], the system named is HL-60. As to the kind of experiment: Inhibition of Bcl-2 expression in human HL60 cells at 1 uM after 24 hrs by Western blotting. The class given is functional, cell-based. An outline of the steps: as §4
In assay [10] the test system is HL-60. Kind of assay: Induction of apoptosis in human HL60 cells assessed as blebbing of plasma membrane at 1 uM after 12 hrs by scanning electron microscopy. The class given is functional, cell-based. In a few lines:
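HL-60 cells at 2 x 10^5/ml in 10% FCS medium exposed to 0.5 or 1 µM for 6–48 h; DMSO vehicle controls. Cells fixed in 2.5% glutaraldehyde in 0.1 M phosphate (pH 7.2) at 4 °C for 1 h, post-fixed in 1% OsO4 and ethanol-dehydrated. Critical-point dried, gold-coated, and imaged by SEM at 40 kV.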

In another assay the test system is PC-3. As to the kind of experiment: Induction of apoptosis in human PC3 cells assessed as nuclear fragmentation at 1 uM after 24 hrs by DAPI staining-based fluorescence microscopy. In kind it is functional, cell-based. An outline of the steps: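 HL-60 or PC-3 cells treated at 1 µM for 24 h. Air-dried smears fixed in methanol at −20 °C for 20 min and stained with DAPI (1 µg/mL) for 20 min at room temperature in the dark. Mounted in 90% glycerol/PBS and examined by fluorescence microscopy for nuclear morphology.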

Active and inactive are the calls of the source. The rule behind the calls is not given here.

On to `O=C(Nc1nc2ccc([N+](=O)[O-])cc2s1)c1cccnc1Nc1cc(F)c(F)c(F)c1`, for which the inhibition of growth at 10 µM in the assay on SW-620 came out at 70%; in [1], 80%; in the assay on DU-145 it was 39%; in the assay with OVCAR-5, 52%. In addition, the Activity stood at 8% with HL-60 [2] and 45% in the assay with HL-60 [7]. In addition, the “fold change (FC)” value in the assay with HL-60 [3] and in the assay on HL-60 [4] was 2 throughout. Further, the outcome in the assay on HL-60 [5], in the assay on HL-60 [8], in the assay on HL-60 [10] and with PC-3 was Active. In addition, the result with SiHa and in the assay on HL-60 [6] was inactive. Moreover, the inhibition result in the assay on HL-60 [9] is “inactive”.
